Hits are enriched below; roughly 12% of the tested compounds scored in any of these assays.
CHOP inhibitor = CHOP inhibition in unfolded protein response; AID 2732; CHO-K1 CHOP-promoter luciferase, tunicamycin-induced, 15-18 h; 3.8% of 220,000 active; inhibition, % at 10 µM;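 active means compounds that reduced the stress-induced luciferase reporter signal by more than about 70% of percent inhibition, limit read from the data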;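 further: 0% = tunicamycin plus vehicle and 100% = wells without tunicamycin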
Lmaj promast = inhibitors of Leishmania major promastigote growth; Leishmania major promastigotes, resazurin fluorescence viability; inhibition, % at 10 µM; 9% of 200,000 active; AID 1063; in the data active means inhibition above about 50%;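 further: promastigotes grown with compound for 44 hours at 28 °C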
MT stabilizer = microtubule stabilizers in HeLa cells; HeLa tubulin immunostaining HCS, 24 h; share of cells brighter than vehicle mean+2SD; % tubulin-high responders, % at 10 µM; 0.83% of 200,000 active;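 active means plate Z-score above 3 for both tubulin-high and condensed-nucleus cell shares, with cell loss under 80%, at 10 µM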;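 further: anti alpha tubulin signal scored within the nucleus-defined area of each cell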
Dynein transport = dynein cargo transport inhibition. 3617.4 mouse cells, GR-EGFP nuclear translocation imaging; test concentration mostly 20 µM; stimulated with dexamethasone, 1 µM; hits give low values. z-score, hits read low. 0.47% of 220,000 active. AID 1381;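 active means plate z-score of nuclear minus cytoplasmic receptor signal below a set negative limit, without overly bright fluorescence or cell loss, cut at about -3.5 in these data, passing the limit was not always enough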;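 further: z-score of nuclear minus cytoplasmic ring GR-EGFP intensity difference per well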
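Medium: Induction medium lacking tetracycline, stripped serum | Probe or stimulus: 1.0 µM final dexamethasone stimulus | Schedule: 48 h induction, then 1 h compound, then 30 min agonist, 37 °C | Signal: Automated 10x imaging of fixed Hoechst-stained cells | Evaluation: Per-cell GR-EGFP intensity, nucleus versus surrounding cytoplasmic ring, well-averaged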
Autophagy mod = autophagy modulation, high-content screen. 0.98% of 190,000 active. MEF GFP-LC3 puncta imaging; test concentration mostly 10 µM. calls only at 10 µM (by protocol). AID 463193;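 active means percentage of spot-positive cells more than 3 SD above its plate mean, without a fluorescence outlier flag or 80% toxicity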;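 further: spot-positive cell cutoff set from DMSO-treated cells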
b-catenin transl = alters nuclear translocation of beta-catenin in HeLa cells; immunofluorescence imaging; nuclear translocation activity, % at 5 µM; 0.3% of 190,000 active; AID 1665;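 active means nuclear translocation activity above 50% at 5 µM, with a well cell count of 50 or more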;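 further: per-cell ratio of nuclear to cytoplasmic median beta-catenin stain intensity; plate controls were DMSO negative control for no effect and GSK-3 inhibitor IX positive control for full effect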
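System: Human HeLa cells, endogenous beta-catenin | Compound dosing: 5 µM primary, 0.02–20 µM confirmation | Timing: 24 h compound exposure at 37°C, 5% CO2 | Measured by: Fluorescence imaging of beta-catenin antibody stain plus DAPI | Read-out basis: % activation of per-cell nuclear versus cytoplasmic median beta-catenin signal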
Numbers without * were called inactive; i = inactive; . = not tested or not shown; + = active, no number.

SMILES	CHOP inhibitor	Lmaj promast	MT stabilizer	Dynein transport	Autophagy mod	b-catenin transl
Nc1ccc(C23CC4CC(CC(O)(C4)C2)C3)cc1	12	-1	1	-1.2	i	0
CCn1ccnc1CN(C)Cc1cn(-c2ccc(C)cc2)nc1-c1cccc(C)c1	83*	78*	1	1.5	i	0
COc1ccc(C(=O)N2CCOC2CNC(=O)C(=O)NCc2ccc(Cl)cc2)cc1 (stereo unspecified)	49	-2	1	0.3	i	1
N#C/C(=N\Nc1cccc2ccccc12)c1nnc2n1CCCCC2	-10	-1	5	-2.5	i	1
CCOc1ccc(/C=C/C(=O)Nc2cccc(C(C)=O)c2)cc1	9	-4	4	1.5	i	0
COc1cccc(C(C)N(C)Cc2nc(-c3ccoc3)oc2C)c1 (stereo unspecified)	-1	16	3	0.76	i	0
Cc1cc(C)c(NC(=O)CSc2ccc(-c3cccnc3)nn2)c(C)c1	2	-3	3	-1	i	-1
CCOC(=O)C1CCCN(C(=O)CNS(=O)(=O)c2ccc(Br)s2)C1 (stereo unspecified)	3	0	2	-0.22	i	-1
Cc1[nH]nc2c1C1(CCN(C(=O)c3ccccc3)CC1)C(C#N)=C(N)O2	-3	-2	4	0.53	i	.
CCN(CC)S(=O)(=O)c1cc(NC(=O)C(C)Nc2ccccc2N2CCOCC2)ccc1C (stereo unspecified)	29	71*	6	1.2	i	1
O=C(Nc1ccc2c(c1)CCC2)c1cnn2c1NC(c1ccco1)CC2C(F)(F)F (stereo unspecified)	12	-7	3	-0.26	+	0
COc1ccc(-c2cc(C(=O)N3CC4(C)CC3CC(C)(C)C4)no2)cc1OC (stereo unspecified)	73*	46	3	-0.017	i	-3
CCCCCc1cc(=O)oc2c(C(CCN3CCCCC3)c3ccc(OC)cc3)c(OC)cc(OC)c12 (stereo unspecified)	72*	.	.	-0.8	.	-3
CCNc1ccc(Br)cc(C(=O)/C=C/c2ccc(Cl)cc2)c1=O	-43	84*	16*	-2.5	i	-2
CC(=O)c1sc(NC(=O)COc2ccccc2)nc1C	-10	-1	2	-0.18	i	-2
O=C(NCc1ccccc1)NC1CC2CCC(C1)N2Cc1ccco1 (stereo unspecified)	26	18	3	0.96	i	-1
CC(=O)Nc1ccc(NC(=O)C2CCN(C(=O)c3cccs3)CC2)cc1	-1	-5	2	0.4	i	2
OC(COCCC12CC3CC(CC(C3)C1)C2)CN1CCCC1 (stereo unspecified)	-6	91*	5	-0.9	i	1
CCN(CC)S(=O)(=O)c1ccc(/C=C/C(=O)Nc2ccc(F)c(F)c2F)cc1	24	89*	4	-0.62	i	.
O=C(COC(=O)C1CCN(S(=O)(=O)c2ccccc2)CC1)NC(=O)c1ccc(OC(F)F)cc1	46	57*	2	-0.39	i	0
CCOC(=O)C1(Cc2cccc(OC)c2)CCN(Cc2cnc(SC)nc2)CC1	24	82*	4	-0.58	i	2
COc1cccc2c(=O)n(CC(=O)Nc3ccccc3F)ccc12	35	-9	6	-1.1	i	1
CCN(CC)S(=O)(=O)c1ccc(N2CCOCC2)c(NC(=O)CC23CC4CC(CC(Br)(C4)C2)C3)c1	-12	51*	2	-0.22	i	0
O=C(CSc1cccc[n+]1[O-])C12CC3CC(CC(C3)C1)C2	-16	-7	2	0.064	i	2
C/C(=N\N1C(=O)c2ccccc2NC1c1ccco1)c1ccccc1O (stereo unspecified)	6	90*	6	-0.65	i	-2
CCOc1cc2c(cc1C(C)(C)C)NC(=O)CS2	85*	-2	2	-0.58	i	0
C=CCn1c(COc2ccc(CC)cc2)nnc1SC/C(O)=C(\C#N)c1nc2ccccc2[nH]1	88*	-4	3	-1.4	i	.
Cc1ccc(C#CC[N+]2(CC#Cc3ccc(C)cc3)CCCCC2)cc1	36	100*	2	-0.15	i	-2
Cc1cc(N2CCN(C)CC2)nc2ccc(NC(=S)N3CCN(c4ccc(F)cc4)CC3)cc12	13	100*	3	-0.38	i	-1

High-throughput results: PubChem BioAssay, several laboratories
